Laboratory results reported in ChEMBL document CHEMBL4130356, “Design, synthesis and 2D QSAR study of novel pyridine and quinolone hydrazone derivatives as potential antimicrobial and antitubercular agents” (Eur J Med Chem, 2017).
≈ marks a conversion by molar mass, not a printed value. Calls of active or inactive are those of the source. The rule behind the calls is not given here.

Columns and labels:
Aspergillus fumigatus [1] = test: Antimicrobial activity against Aspergillus fumigatus RCMB 02568 after 48 hrs by serial dilution method; assay type: functional; details: RCMB 02568, 48 h
Method in brief: (§1)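 Serial twofold dilution in microtiter plates starting from a 100 mmol stock in DMSO; final concentrations 125 down to 0.12 […]. Incubated at 28°C and read on a microplate reader after 48 h. Amphotericin B was the reference. Run in triplicate, with the average taken. MIC was the lowest concentration inhibiting growth.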

Candida albicans [2] = test: Antimicrobial activity against Candida albicans RCMB 05036 after 48 hrs by serial dilution method; assay type: functional; details: RCMB 05036, 48 h; method in brief: as §1
Candida albicans [3] = test: Antimicrobial activity against Candida albicans RCMB 05036 assessed as diameter of zone inhibition at 100 ug/ml after 48 hrs by agar well diffusion assay; assay type: functional; details: for zone of inhibition at 100 µg/mL: RCMB 05036, 48 h, read-out: DIZ
Method in brief: (§2)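 Agar well diffusion on malt agar plates seeded with the fungus, using 1 cm wells. Plates were held at 4°C for 1 h for diffusion, then incubated at 28°C. Inhibition zone diameters were measured at 48 h. Amphotericin B was the positive control. Run in triplicate, with the mean zone reported.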

Aspergillus fumigatus [4] = test: Antimicrobial activity against Aspergillus fumigatus RCMB 02568 assessed as diameter of zone inhibition at 100 ug/ml after 48 hrs by agar well diffusion assay; assay type: functional; details: for zone of inhibition at 100 µg/mL: RCMB 02568, 48 h, read-out: DIZ; method in brief: as §2
Escherichia coli [5] = test: Antimicrobial activity against Escherichia coli RCMB 010052 assessed as diameter of zone inhibition at 100 ug/ml after 24 hrs by agar well diffusion assay; assay type: functional; details: for zone of inhibition at 100 µg/mL: RCMB 010052, 24 h, read-out: DIZ
Method in brief: (§3)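 Agar well diffusion on nutrient agar plates seeded with the bacterium, using 1 cm wells. Plates were held at 4°C for 1 h for diffusion, then incubated at 37°C. Inhibition zone diameters were measured at 24 h. Ciprofloxacin was the positive control. Run in triplicate, with the mean zone reported.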

Staphylococcus aureus [6] = test: Antimicrobial activity against Staphylococcus aureus RCMB 010028 assessed as diameter of zone inhibition at 100 ug/ml after 24 hrs by agar well diffusion assay; assay type: functional; details: for zone of inhibition at 100 µg/mL: RCMB 010028, 24 h, read-out: DIZ; method in brief: as §3
[7] = system: Mycobacterium tuberculosis; test: Antimycobacterial activity against Mycobacterium tuberculosis RCMB 010126 clinical isolate assessed as inhibition zone after 7 days by MABA; assay type: functional
Method in brief: (§4)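 Inoculum from fresh LJ culture resuspended in 7H9-S broth with casitone, glycerol and OADC, adjusted to McFarland No. 1 and diluted 1:20. Serial two-fold compound dilutions in 7H9-S; isoniazid reference. Incubated 7 days at 37°C in air, then Alamar blue added and incubated overnight. Percent inhibition = 1 − (test well/growth-control mean) × 100; MIC = lowest concentration preventing blue-to-pink change.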

Streptococcus pneumoniae [8] = test: Antimicrobial activity against Streptococcus pneumoniae RCMB 010010 assessed as diameter of zone inhibition at 100 ug/ml after 24 hrs by agar well diffusion assay; assay type: functional; details: for zone of inhibition at 100 µg/mL: RCMB 010010, 24 h, read-out: DIZ; method in brief: as §3
Pseudomonas aeruginosa [9] = details: RCMB 010043, 100 ug/ml
[10] = system: Mycobacterium tuberculosis; test: Antimycobacterial activity against Mycobacterium tuberculosis RCMB 010126 clinical isolate after 7 days by MABA; assay type: functional; method in brief: as §4
Pseudomonas aeruginosa [11] = details: RCMB 010043
Streptococcus pneumoniae [12] = test: Antimicrobial activity against Streptococcus pneumoniae RCMB 010010 after 24 hrs by serial dilution method; assay type: functional; details: RCMB 010010, 24 h
Method in brief: as §1, with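 “37°C” for “28°C”, “24” for “48”, “Ciprofloxacin” for “Amphotericin B”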

Escherichia coli [13] = test: Antimicrobial activity against Escherichia coli RCMB 010052 after 24 hrs by serial dilution method; assay type: functional; details: RCMB 010052, 24 h
Method in brief: as §1, with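 “37°C” for “28°C”, “24” for “48”, “Ciprofloxacin” for “Amphotericin B”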

Staphylococcus aureus [14] = test: Antimicrobial activity against Staphylococcus aureus RCMB 010028 after 24 hrs by serial dilution method; assay type: functional; details: RCMB 010028, 24 h
Method in brief: as §1, with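 “37°C” for “28°C”, “24” for “48”, “Ciprofloxacin” for “Amphotericin B”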

[15] = Mycobacterium tuberculosis, RCMB 010126, 168 h

SMILES | MIC (Aspergillus fumigatus [1]) [µg/mL] | MIC (Candida albicans [2]) [µg/mL] | zone of inhibition at 100 µg/mL (Candida albicans [3]) [mm] | zone of inhibition at 100 µg/mL (Aspergillus fumigatus [4]) [mm] | diameter of the inhibition zone (DIZ) (Escherichia coli [5]) | diameter of the inhibition zone (DIZ) (Candida albicans [3]) | diameter of the inhibition zone (DIZ) (Aspergillus fumigatus [4]) | zone of inhibition at 100 µg/mL (Staphylococcus aureus [6]) [mm] | inhibition zone (IZ) [7] | zone of inhibition at 100 µg/mL (Streptococcus pneumoniae [8]) [mm] | DIZ (Pseudomonas aeruginosa [9]) | MIC [10, 15] [µg/mL] | diameter of the inhibition zone (DIZ) (Staphylococcus aureus [6]) | diameter of the inhibition zone (DIZ) (Streptococcus pneumoniae [8]) | MIC (Pseudomonas aeruginosa [11]) | MIC (Streptococcus pneumoniae [12]) [µg/mL] | zone of inhibition at 100 µg/mL (Escherichia coli [5]) [mm] | MIC (Escherichia coli [13]) [µg/mL] | MIC (Staphylococcus aureus [14]) [µg/mL] | MIC [10]
C[C@@H]1[C@H](O)[C@@H](C)/C=C/C=C/C=C/C=C/C=C/C=C/C=C/[C@H](O[C@@H]2O[C@H](C)[C@@H](O)[C@H](N)[C@@H]2O)C[C@@H]2O[C@](O)(C[C@@H](O)C[C@@H](O)[C@H](O)CC[C@@H](O)C[C@@H](O)CC(=O)O[C@H]1C)C[C@H](O)[C@H]2C(=O)O [AMPHOTERICIN B] | 1.95 (≈ 2.11 µM) | 0.98 (≈ 1.06 µM) | 25.4 | 23.7 |  |  |  |  |  |  |  |  |  |  |  |  |  |  |  | 
Cc1nc(-c2cccc(Cl)c2)ccc1C(=O)N/N=C/c1ccc(Cl)cc1Cl |  |  |  |  | inactive | inactive | inactive | 11.4 | 41.98 mm | 19.3 | inactive | 6.24 (≈ 14.9 µM) |  |  |  |  |  |  |  | 
Cc1nc(-c2ccc(Cl)cc2)ccc1C(=O)N/N=C/c1ccc(Cl)cc1 |  |  |  |  | inactive | inactive | inactive |  | 36.24 mm |  | inactive | 12.5 (≈ 32.5 µM) | inactive | inactive |  |  |  |  |  | 
O=C(N/N=C/c1ccc(Cl)cc1Cl)c1c[nH]c2ccc(Cl)cc2c1=O | 15.6 (≈ 39.6 µM) | 62.5 (≈ 158 µM) | 14.1 | 16.9 |  |  |  | 15.7 | 18.3 mm | 17.5 | inactive | 99.8 (≈ 253 µM) |  |  | inactive | 7.81 (≈ 19.8 µM) | 20.7 | 1.95 (≈ 4.94 µM) | 15.6 (≈ 39.6 µM) | 
CC1(C)S[C@@H]2[C@H](NC(=O)[C@H](N)c3ccccc3)C(=O)N2[C@H]1C(=O)O [AMPICILLIN] |  |  |  |  |  |  |  | 27.4 |  | 23.8 |  |  |  |  |  | 0.98 (≈ 2.8 µM) |  |  | 0.98 (≈ 2.8 µM) | 
O=C(N/N=C/c1ccc(Cl)cc1)c1c[nH]c2ccc(Cl)cc2c1=O | 31.2 (≈ 86.8 µM) | 62.5 (≈ 174 µM) | 13.6 | 16.3 |  |  |  | 15.3 | 17.8 mm | 17.3 | inactive | 99.8 (≈ 277 µM) |  |  | inactive | 15.6 (≈ 43.4 µM) | 20.6 | 1.95 (≈ 5.41 µM) | 31.2 (≈ 86.8 µM) | 
Cc1nc(-c2ccc(Cl)cc2)ccc1C(=O)N/N=C/c1ccc(Cl)cc1Cl | 3.9 (≈ 9.31 µM) | 15.6 (≈ 37.3 µM) | 17.4 | 19.3 |  |  |  | 19.3 | 35.38 mm | 21.3 | inactive | 12.5 (≈ 29.8 µM) |  |  | inactive | 1.95 (≈ 4.66 µM) | 21.3 | 1.95 (≈ 4.66 µM) | 3.9 (≈ 9.31 µM) | 
NNC(=O)c1ccncc1 [ISONIAZID] |  |  |  |  |  |  |  |  | inactive |  |  | 0.75 (≈ 5.47 µM) |  |  |  |  |  |  |  | 
O=C(N/N=C/c1ccc(Cl)cc1)c1c[nH]c2cc(Cl)ccc2c1=O | 15.6 (≈ 43.4 µM) | 31.2 (≈ 86.8 µM) | 15.2 | 17.3 |  |  |  | 16.2 | 19.35 mm | 17.1 | inactive | 99.8 (≈ 277 µM) |  |  | inactive | 15.6 (≈ 43.4 µM) | 18.3 | 7.81 (≈ 21.7 µM) | 31.2 (≈ 86.8 µM) | 
Cc1ccc(/C=N/NC(=O)c2ccc(-c3ccc(Cl)cc3)nc2C)cc1 |  |  |  |  | inactive | inactive | inactive |  | 26.35 mm |  | inactive | 49.9 (≈ 137 µM) | inactive | inactive |  |  |  |  |  | 
O=C(N/N=C/c1ccc(F)cc1)c1c[nH]c2ccc(Cl)cc2c1=O | 15.6 (≈ 45.5 µM) | 31.2 (≈ 90.9 µM) | 10.3 | 11.3 |  |  |  | 10.6 | inactive | 12.4 | inactive |  |  |  | inactive | 15.6 (≈ 45.5 µM) | 12.7 | 62.5 (≈ 182 µM) | 31.2 (≈ 90.9 µM) | inactive
Cc1nc(-c2ccc(Cl)cc2)ccc1C(=O)N/N=C/c1ccc(F)cc1 |  |  |  |  | inactive | inactive | inactive |  | 40.31 mm |  | inactive | 6.24 (≈ 17 µM) | inactive | inactive |  |  |  |  |  | 
COc1ccc(/C=N/NC(=O)c2c[nH]c3ccc(Cl)cc3c2=O)cc1OC | 7.81 (≈ 20.2 µM) | 15.6 (≈ 40.5 µM) | 16.9 | 18.4 |  |  |  | 17.2 | 31.25 mm | 19.1 | inactive | 25 (≈ 64.7 µM) |  |  | inactive | 3.9 (≈ 10.1 µM) | 21.3 | 1.95 (≈ 5.05 µM) | 15.6 (≈ 40.5 µM) | 
Cc1ccc(/C=N/NC(=O)c2c[nH]c3ccc(Cl)cc3c2=O)cc1 |  |  | 12.1 | 10.3 | inactive |  |  |  | inactive | 20.4 | inactive |  | inactive |  |  |  |  |  |  | inactive
Cc1nc(-c2cccc(Cl)c2)ccc1C(=O)N/N=C/c1ccc(F)cc1 |  |  |  |  | inactive | inactive | inactive |  | 52.34 mm |  | inactive | 3.12 (≈ 8.48 µM) | inactive | inactive |  |  |  |  |  | 
COc1ccc(/C=N/NC(=O)c2c[nH]c3cc(Cl)ccc3c2=O)cc1OC | 3.9 (≈ 10.1 µM) | 31.2 (≈ 81 µM) | 16.2 | 20.3 |  |  |  | 20.6 | inactive | 17.3 | inactive |  |  |  | inactive | 15.6 (≈ 40.5 µM) | 20.3 | 3.9 (≈ 10.1 µM) | 1.95 (≈ 5.05 µM) | inactive
O=C(N/N=C/c1ccc(F)cc1)c1c[nH]c2cc(Cl)ccc2c1=O |  |  | 14.4 | 16.8 |  |  |  | 16.2 | 36.42 mm | 16.9 | inactive | 12.5 (≈ 36.3 µM) |  |  |  |  | 12.5 |  |  | 
COc1cc(/C=N/NC(=O)c2c[nH]c3cc(Cl)ccc3c2=O)cc(OC)c1OC |  |  |  |  | inactive | inactive | inactive |  | 42.65 mm |  | inactive | 6.24 (≈ 15 µM) | inactive | inactive |  |  |  |  |  | 
